Read-outs that look alike come from different tables or passages of the source. Marks after values point to notes of the source that are not given here.
Tests used:
[1] = system: MIA PaCa2; test: Cell viability assay; assay type: cell-based, human; details: read-out: IC50 (μM) MIA PaCa2
Procedure, shortened: (§1)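 Cells were grown in RPMI-1640 with 10% FBS, pyruvate, HEPES, glutamine and antibiotics at 37°C, 5% CO2, and seeded at 6000 cells/well. After 24 h adherence, half the medium was replaced with serially diluted test compound, 5-fluorouracil, or methanol-containing medium. Exposure lasted 72 h. MTT (5 mg/ml solution) was then added for 3 h at 37°C, formazan dissolved in HCl-acidified isopropanol, and absorbance read at 570 nm.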

[2] = system: AsPC-1; test: Cell viability assay; assay type: cell-based, human; details: read-out: IC50 (μM) AsPC-1
Procedure, shortened: as §1

[3] = system: BxPC-3; test: Cell viability assay; assay type: cell-based, human; details: read-out: IC50 (μM) BxPC-3
Procedure, shortened: as §1

[4] = system: Panc-1; test: Cell viability assay; assay type: cell-based, human; details: read-out: IC50 (μM) Panc-1
Procedure, shortened: as §1

[5] = system: genomic salmon testes DNA; test: DNA intercalation assay; assay type: binding; details: for % DNA intercalation: 25 μg/ml, ethidium bromide displacement; for DNA intercalation (in words): 5 and 25 μg/ml
Procedure, shortened: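 Genomic salmon testes DNA (0.5 μg) was equilibrated with 1.27 μM ethidium bromide for 30 min at room temperature. Test compound (5 or 25 μg/ml), methanol vehicle, 1 μM doxorubicin (positive control) or 100 μM etoposide (negative control) was added for a further 30 min. Ethidium displacement was read as a fluorescence decrease (ex 340, em 590 nm). Mean of 3 experiments ± standard deviation.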

[6] = system: AsPC-1 cells; test: Cell cycle analysis by flow cytometry; assay type: cell-based, human; details: 48 hours
Procedure, shortened: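 AsPC-1 cells were trypsinized into 6-well plates and allowed to adhere for 24 h. They were then exposed for 48 h to test compound at 5 or 25 μg/ml, methanol vehicle, medium alone, or 100 nM paclitaxel as positive control. Cells were fixed in ice-cold ethanol (−20°C, 1 h) and stained with propidium iodide plus RNase A (30 min, 37°C) for flow cytometry. Run 3 times.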

[7] = biological target: topoisomerase II (Homo sapiens, UniProt P11388); test: Decatenation reaction of kinetoplast DNA; assay type: biochemical; details: for inhibition at 25 µg/mL: read-out: % Inhibition topoisomeraseII; for topoisomerase II inhibition (in words) / % Inhibition topoisomeraseII: 25 μg/ml; for % Inhibition topoisomeraseII: decatenation of kinetoplast DNA, 30 minutes
Procedure, shortened: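 A commercial kit assay was used: 0.2 μg kinetoplast DNA plus 1 U topoisomerase II in ATP/MgCl2/DTT buffer, 20 μl reactions. Test compound was added at 5 or 25 μg/ml (methanol vehicle); 100 μM etoposide in DMSO served as positive control. Reactions ran 30 min at 37°C, were stopped with Sarkosyl loading dye, and resolved on 1% agarose with ethidium bromide. Gel densitometry was used; seven experiments, SEM, Student's t test.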

[8] = system: Vero; test: Cell viability assay; assay type: cell-based, African green monkey; details: read-out: IC50 (μM) Vero; MTT, 72 hours, n=4 ± SE; normal cell line
Procedure, shortened: as §1

[9] = system: AsPC-1; details: read-out: IC50 (μM) AsPC-1; ref Li et al ([14]); cited from earlier work
[10] = system: Panc-1; details: read-out: IC50 (μM) Panc-1; ref Li et al ([14]); cited from earlier work
[11] = system: MIA PaCa2; details: read-out: IC50 (μM) MIA PaCa2; ref Li et al ([14]); cited from earlier work
[12] = system: BxPC-3; details: read-out: IC50 (μM) BxPC-3; ref Li et al ([14]); cited from earlier work
[13] = system: Panc-1, AsPC-1, BxPC-3, and MIA-PaCa2; test: Cell viability assay; assay type: cell-based, human; details: read-out: IC50 in all pancreatic cell lines
Procedure, shortened: as §1

Sequence of topoisomerase II (P11388 whole entry): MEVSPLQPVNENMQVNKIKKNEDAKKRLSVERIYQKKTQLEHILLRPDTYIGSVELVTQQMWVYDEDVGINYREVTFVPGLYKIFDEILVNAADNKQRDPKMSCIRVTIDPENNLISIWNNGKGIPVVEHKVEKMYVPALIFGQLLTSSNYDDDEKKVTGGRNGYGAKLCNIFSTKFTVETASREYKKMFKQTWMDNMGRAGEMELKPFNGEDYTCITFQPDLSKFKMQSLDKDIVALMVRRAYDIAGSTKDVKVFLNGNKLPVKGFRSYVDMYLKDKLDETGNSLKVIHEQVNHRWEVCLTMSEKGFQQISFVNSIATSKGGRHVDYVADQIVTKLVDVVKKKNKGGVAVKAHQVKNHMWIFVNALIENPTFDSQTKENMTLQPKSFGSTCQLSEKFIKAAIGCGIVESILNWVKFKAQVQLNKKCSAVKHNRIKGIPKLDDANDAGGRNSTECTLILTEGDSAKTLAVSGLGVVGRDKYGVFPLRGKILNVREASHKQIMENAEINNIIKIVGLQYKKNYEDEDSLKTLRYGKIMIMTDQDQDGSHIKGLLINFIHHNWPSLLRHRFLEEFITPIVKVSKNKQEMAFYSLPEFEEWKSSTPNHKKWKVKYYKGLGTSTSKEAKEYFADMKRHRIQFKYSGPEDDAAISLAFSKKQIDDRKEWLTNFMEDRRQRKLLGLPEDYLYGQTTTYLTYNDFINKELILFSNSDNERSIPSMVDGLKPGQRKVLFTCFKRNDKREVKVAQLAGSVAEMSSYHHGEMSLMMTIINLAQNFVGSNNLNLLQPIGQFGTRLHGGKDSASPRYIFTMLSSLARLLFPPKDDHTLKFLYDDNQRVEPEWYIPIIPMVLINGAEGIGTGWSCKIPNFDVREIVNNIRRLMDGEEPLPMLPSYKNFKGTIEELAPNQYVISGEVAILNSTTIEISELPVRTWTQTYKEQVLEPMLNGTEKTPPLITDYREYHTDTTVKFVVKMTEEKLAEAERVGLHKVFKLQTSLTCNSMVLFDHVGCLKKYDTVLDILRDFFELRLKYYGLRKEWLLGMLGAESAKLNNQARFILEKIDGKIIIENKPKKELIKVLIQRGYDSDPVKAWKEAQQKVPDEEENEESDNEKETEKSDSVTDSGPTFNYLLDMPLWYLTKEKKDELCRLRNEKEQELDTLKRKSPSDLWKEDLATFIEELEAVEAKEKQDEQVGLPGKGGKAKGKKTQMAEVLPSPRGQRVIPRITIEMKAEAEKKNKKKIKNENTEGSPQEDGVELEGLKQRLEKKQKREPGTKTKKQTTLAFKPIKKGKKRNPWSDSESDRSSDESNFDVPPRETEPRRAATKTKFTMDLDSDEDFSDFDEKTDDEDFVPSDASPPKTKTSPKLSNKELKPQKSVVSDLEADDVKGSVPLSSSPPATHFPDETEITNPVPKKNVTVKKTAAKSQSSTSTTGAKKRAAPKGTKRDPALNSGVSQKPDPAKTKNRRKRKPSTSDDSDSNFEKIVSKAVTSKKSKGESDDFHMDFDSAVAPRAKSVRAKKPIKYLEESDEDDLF

SMILES | IC50 ([1]; Homo sapiens, MIA PaCa-2, 72 h) [µM] | IC50 ([2]; Homo sapiens, ASPC1, 72 h) [µM] | IC50 ([3]; Homo sapiens, BXPC-3, 72 h) [µM] | IC50 ([4]; Homo sapiens, PANC-1, 72 h) [µM] | % DNA intercalation [5] | DNA intercalation (in words) [5] | IC50 ([1]; MTT, 72 hours, n=4 ± SE) [µM] | IC50 ([2]; MTT, 72 hours, n=4 ± SE) [µM] | IC50 ([3]; MTT, 72 hours, n=4 ± SE) [µM] | % Inhibition topoisomeraseII [7] | IC50 ([4]; MTT, 72 hours, n=4 ± SE) [µM] | Cell cycle arrest ([6]; 5 μg/ml, data not shown) | Cell cycle arrest ([6]; 25 μg/ml) | inhibition at 25 µg/mL [7] [%] | IC50 [8] [µM] | topoisomerase II inhibition (in words) [7] | other results
CSc1c2c3c(n1C)C(=O)C(=O)C(Cl)=C3NCC2 [Batzelline A] | > 17.7 | > 17.7 | > 17.7 | > 17.7 | 18% | no DNA intercalation | – | – | – | – | – | S-phase cell cycle arrest | S phase | 58 | – | – | –
Nc1ccn([C@@H]2O[C@H](CO)[C@@H](O)C2(F)F)c(=O)n1 [Gemcitabine, gemcitabine] | – | – | – | – | – | – | – | – | – | – | – | – | – | – | – | – | IC50 [9]: > 250 µM; IC50 [10]: 7.2 µM; IC50 [11]: 14.5 µM; IC50 [12]: > 250 µM
Cn1cc2c3c1C(=O)C(N)=C(Cl)C3=NCC2 [Isobatzelline C] | 2.34 ± 0.0977 | 1.72 ± 0.168 | 1.31 ± 0.185 | 9.98 ± 0.384 | 56 ^** % | – | – | – | – | – | – | S-phase cell cycle arrest | S phase | 27 | – | – | IC50 ([13]; Homo sapiens, 72 h): < 10 µM
CSc1c2ccnc3c2c(n1C)C(=O)C(N)=C3Cl [Isobatzelline D] | – | – | – | – | 47 ^** % | – | 2.67 ± 0.295 | 1.48 ± 0.187 | 1.48 ± 0.18 | 26% | 5.72 ± 0.253 | S-phase cell cycle arrest | S phase | – | 15.7 ± 1.17 | – | IC50 ([13]; MTT, 72 hours): < 10 µM

Continued, in another order:

IC50 ([1]; Homo sapiens, MIA PaCa-2, 72 h) [µM] | IC50 ([2]; Homo sapiens, ASPC1, 72 h) [µM] | IC50 ([3]; Homo sapiens, BXPC-3, 72 h) [µM] | IC50 ([4]; Homo sapiens, PANC-1, 72 h) [µM] | % DNA intercalation [5] | DNA intercalation (in words) [5] | IC50 ([1]; MTT, 72 hours, n=4 ± SE) [µM] | IC50 ([2]; MTT, 72 hours, n=4 ± SE) [µM] | IC50 ([3]; MTT, 72 hours, n=4 ± SE) [µM] | % Inhibition topoisomeraseII [7] | IC50 ([4]; MTT, 72 hours, n=4 ± SE) [µM] | SMILES | Cell cycle arrest ([6]; 5 μg/ml, data not shown) | Cell cycle arrest ([6]; 25 μg/ml) | inhibition at 25 µg/mL [7] [%] | IC50 [8] [µM] | topoisomerase II inhibition (in words) [7] | other results
8.31 ± 0.357 | > 38.4 | 5.56 ± 1.64 | 5.73 ± 0.682 | – | – | – | – | – | – | – | O=c1[nH]cc(F)c(=O)[nH]1 [5-Fluorouracil, 5-fluorouracil, reference compound] | – | – | – | – | – | –
– | – | – | – | 21% | – | > 18.6 | > 18.6 | > 18.6 | 63 ^* % | > 18.6 | CSC1=Nc2c(O)c(O)c(Cl)c3c2=C1CCN=3 [Batzelline B] | did not have an effect | S phase | – | > 18.6 | significantly inhibited topoisomerase II activity | –
– | – | – | – | 54 ^** % | significant intercalation into DNA | 4.34 ± 0.22 | 1.74 ± 0.415 | 2.39 ± 0.218 | 36 ^* % | 9.37 ± 0.536 | CSc1c2c3c(n1C)C(=O)C(N)=C(Cl)C3=NCC2 [Isobatzelline A] | S-phase cell cycle arrest | S phase | – | > 17.7 | significantly inhibited topoisomerase II activity | IC50 ([13]; MTT, 72 hours): < 10 µM
– | – | – | – | – | significant intercalation into DNA | > 21.5 | > 21.5 | > 21.5 | 95 ^* % | > 21.5 | Cn1cc2ccnc3c2c1C(=O)C(N)=C3Cl [Isobatzelline E] | did not have an effect | – | – | > 21.5 | significantly inhibited topoisomerase II activity | –
5.63 ± 0.739 | 3.62 ± 0.801 | 4.09 ± 0.146 | 10.4 ± 1.16 | – | significant intercalation into DNA | – | – | – | – | – | N=C1C(Cl)=C(N)C(=O)c2[nH]cc(C(O)CO)c21 (centres unmarked) [Secobatzelline A] | S-phase cell cycle arrest | S phase | 61 | – | significantly inhibited topoisomerase II activity | IC50 ([13]; Homo sapiens, 72 h): < 10 µM
> 19.5 | > 19.5 | > 19.5 | 17.4 ± 0.281 | – | no DNA intercalation | – | – | – | – | – | NC1=C(Cl)C(=O)c2c(C(O)CO)c[nH]c2C1=O (centres unmarked) [Secobatzelline B] | did not have an effect | S phase | 13 | – | no DNA intercalation or topoisomerase II inhibition | –

From PMC3031457 (Anti-cancer drugs, 2009)
